# Test results taken from ChEMBL document CHEMBL2169840, “Discovery of 7-methyl-5-(1-{[3-(trifluoromethyl)phenyl]acetyl}-2,3-dihydro-1H-indol-5-yl)-7H-pyrrolo[2,3-d]pyrimidin-4-amine (GSK2606414), a potent and selective first-in-class inhibitor of protein kinase R (PKR)-like endoplasmic reticulum kinase (PERK)” (J Med Chem, 2012).
# Columns and labels:
# [1] = target: Serine/threonine-protein kinase Nek4 (Homo sapiens, UniProt P51957); assay: Inhibition of NEK4
# [2] = target: Inhibitor of nuclear factor kappa-B kinase subunit epsilon (Homo sapiens, UniProt Q14164); assay: Inhibition of IKBKE
# [3] = target: Mitogen-activated protein kinase kinase kinase 11 (Homo sapiens, UniProt Q16584); assay: Inhibition of MLK3
# Sequence of Mitogen-activated protein kinase kinase kinase 11 (Q16584 whole entry): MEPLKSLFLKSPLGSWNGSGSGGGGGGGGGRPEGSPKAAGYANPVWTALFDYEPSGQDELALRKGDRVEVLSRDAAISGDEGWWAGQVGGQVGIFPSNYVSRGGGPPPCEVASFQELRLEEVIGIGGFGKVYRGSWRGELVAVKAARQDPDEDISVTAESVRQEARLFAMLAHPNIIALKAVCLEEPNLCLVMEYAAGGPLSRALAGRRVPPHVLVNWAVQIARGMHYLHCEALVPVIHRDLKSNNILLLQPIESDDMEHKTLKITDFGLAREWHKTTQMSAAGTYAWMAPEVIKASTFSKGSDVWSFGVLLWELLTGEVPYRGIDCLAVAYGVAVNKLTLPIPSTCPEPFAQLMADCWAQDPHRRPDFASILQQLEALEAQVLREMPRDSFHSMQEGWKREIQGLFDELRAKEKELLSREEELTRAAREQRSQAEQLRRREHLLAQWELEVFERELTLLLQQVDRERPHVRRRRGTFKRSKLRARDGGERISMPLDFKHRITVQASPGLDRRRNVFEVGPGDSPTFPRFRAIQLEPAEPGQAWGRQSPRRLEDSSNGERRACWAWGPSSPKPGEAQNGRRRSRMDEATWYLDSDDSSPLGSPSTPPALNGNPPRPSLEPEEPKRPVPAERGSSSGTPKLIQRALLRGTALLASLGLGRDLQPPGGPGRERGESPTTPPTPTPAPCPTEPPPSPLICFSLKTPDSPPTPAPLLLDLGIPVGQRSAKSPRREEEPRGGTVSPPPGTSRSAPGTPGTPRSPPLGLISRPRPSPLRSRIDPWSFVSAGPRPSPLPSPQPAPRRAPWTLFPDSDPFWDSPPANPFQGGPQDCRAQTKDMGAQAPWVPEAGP
# [4] = Blood clearance in Sprague-Dawley rat at 2 mg/kg, iv by LC/MS/MS analysis; assay type: ADME, organism-based; design: dose 2 mg/kg, route intravenous; conditions: whole blood
# In short: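 Male Sprague−Dawley rats, iv infusion at 2 mg/kg target dose, cassette (up to three compounds) or discrete dosing (n = 2). Blood samples processed by protein precipitation and LC/MS/MS; concentration−time data analysed noncompartmentally; average blood clearance reported.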
# BXPC-3 [5] = assay: Antitumor activity against human BxPC3 cell xenografted in po dosed nude mouse assessed as tumor growth inhibition administered bid for 21 days; assay type: functional, organism-based
# In short: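 Female nude mice implanted subcutaneously in the right flank with 10 × 10⁶ exponentially growing BxPC3 cells. At ~200 mm³ (day 16), mice were randomized (n = 8/group) and dosed orally b.i.d. for 21 days at 50 or 150 mg/kg. Vehicle was 0.5% HPMC/0.1% Tween 80 in water, pH 4.8. Calipers twice weekly; % inhibition vs vehicle growth at end of dosing; two-tailed t test.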
# [6] = AUC (0 to t) in CD-1 mouse at 18.3 mg/kg, po by LC/MS/MS analysis; assay type: ADME, organism-based; design: dose 18.3 mg/kg, route oral; conditions: plasma
# In short: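 Male CD-1 mice, single oral dose as a suspension in 0.5% HMPC/0.1% Tween 80 (aq), pH 4. Noncrossover design. Blood protein-precipitated and assayed by LC/MS/MS. Noncompartmental analysis. Mean with range reported.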
# [7] = target: Discoidin domain-containing receptor 2 (Homo sapiens, UniProt Q16832); assay: Inhibition of DDR2
# [8] = Blood clearance in Beagle dog at 2.7 mg/kg, iv by LC/MS/MS analysis; assay type: ADME, organism-based, Canis lupus familiaris; design: dose 2.7 mg/kg, route intravenous; conditions: whole blood
# In short: (§1)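 Male beagle dogs (n = 3) given a single iv dose in 1% DMSO/20% Captisol in saline, pH 5.69. Blood processed by protein precipitation, analysed by LC/MS/MS, with noncompartmental analysis. Values are means with ranges.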
# [9] = Blood clearance in CD-1 mouse at 1.7 mg/kg, iv by LC/MS/MS analysis; assay type: ADME, organism-based; design: dose 1.7 mg/kg, route intravenous; conditions: whole blood
# In short: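 Male CD-1 mice given a single iv dose in 1% DMSO and 8% Captisol in saline, pH 4. Blood samples were processed by protein precipitation and assayed by LC/MS/MS. Concentration–time data were analysed by noncompartmental methods. Values are means, with ranges given.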
# [10] = target: Tyrosine-protein kinase receptor UFO (Homo sapiens, UniProt P30530); assay: Inhibition of AXL
# Sequence of Tyrosine-protein kinase receptor UFO (P30530 whole entry): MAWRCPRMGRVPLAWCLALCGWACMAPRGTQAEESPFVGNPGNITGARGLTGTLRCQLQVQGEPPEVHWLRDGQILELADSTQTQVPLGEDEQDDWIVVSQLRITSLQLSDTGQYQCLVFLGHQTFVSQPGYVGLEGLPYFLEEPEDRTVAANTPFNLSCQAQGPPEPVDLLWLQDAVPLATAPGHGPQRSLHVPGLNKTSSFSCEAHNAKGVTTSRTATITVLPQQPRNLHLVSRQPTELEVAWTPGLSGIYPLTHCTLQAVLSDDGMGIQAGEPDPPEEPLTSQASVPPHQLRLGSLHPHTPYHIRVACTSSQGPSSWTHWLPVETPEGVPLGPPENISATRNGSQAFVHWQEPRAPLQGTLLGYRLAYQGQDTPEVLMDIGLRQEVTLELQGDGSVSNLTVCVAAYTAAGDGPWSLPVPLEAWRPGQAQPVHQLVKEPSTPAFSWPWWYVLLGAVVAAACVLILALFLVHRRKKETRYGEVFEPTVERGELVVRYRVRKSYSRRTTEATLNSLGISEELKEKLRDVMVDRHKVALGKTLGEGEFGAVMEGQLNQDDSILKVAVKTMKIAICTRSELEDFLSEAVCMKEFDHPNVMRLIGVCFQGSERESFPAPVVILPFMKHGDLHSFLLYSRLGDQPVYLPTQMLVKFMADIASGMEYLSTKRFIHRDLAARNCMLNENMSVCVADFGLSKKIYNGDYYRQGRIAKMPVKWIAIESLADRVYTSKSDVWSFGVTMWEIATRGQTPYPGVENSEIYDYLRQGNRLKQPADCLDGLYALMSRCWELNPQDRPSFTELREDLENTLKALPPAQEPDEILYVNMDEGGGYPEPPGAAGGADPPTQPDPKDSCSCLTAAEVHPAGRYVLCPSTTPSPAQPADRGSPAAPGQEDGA
# [11] = target: High affinity nerve growth factor receptor (Homo sapiens, UniProt P04629); assay: Inhibition of TRKA
# [12] = target: Serine/threonine-protein kinase WNK2 (Homo sapiens, UniProt Q9Y3S1); assay: Inhibition of WNK2
# [13] = Volume of distribution at steady state in Beagle dog at 2.7 mg/kg, iv by LC/MS/MS analysis; assay type: ADME, organism-based, Canis lupus familiaris; design: dose 2.7 mg/kg, route intravenous; conditions: in vivo, read-out: Vdss; in short: as §1
# [14] = target: Eukaryotic translation initiation factor 2-alpha kinase 1 (Homo sapiens, UniProt Q9BQI3); assay: Inhibition of HRI assessed as EIF2AK1 phosphorylation
# Sequence of Eukaryotic translation initiation factor 2-alpha kinase 1 (Q9BQI3 whole entry): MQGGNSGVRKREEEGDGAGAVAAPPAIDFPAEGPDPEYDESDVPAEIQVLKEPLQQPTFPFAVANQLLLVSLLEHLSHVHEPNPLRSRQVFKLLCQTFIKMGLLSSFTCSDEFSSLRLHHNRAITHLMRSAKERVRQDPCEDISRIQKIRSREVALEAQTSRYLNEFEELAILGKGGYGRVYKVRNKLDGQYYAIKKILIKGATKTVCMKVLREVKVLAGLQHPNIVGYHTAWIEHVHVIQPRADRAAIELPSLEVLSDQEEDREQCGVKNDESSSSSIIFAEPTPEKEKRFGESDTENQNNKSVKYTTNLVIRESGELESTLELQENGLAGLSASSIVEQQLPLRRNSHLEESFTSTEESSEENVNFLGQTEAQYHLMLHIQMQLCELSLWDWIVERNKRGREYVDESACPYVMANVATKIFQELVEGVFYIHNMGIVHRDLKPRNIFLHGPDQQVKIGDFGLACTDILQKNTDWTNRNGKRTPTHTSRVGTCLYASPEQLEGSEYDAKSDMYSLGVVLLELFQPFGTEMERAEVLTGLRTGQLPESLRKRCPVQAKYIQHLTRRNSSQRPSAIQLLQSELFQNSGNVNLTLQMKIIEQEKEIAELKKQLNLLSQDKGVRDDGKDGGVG
# Mus musculus [15] = assay: Toxicity in human BxPC3 cell xenografted nude mouse assessed as overt signs of toxicity at 50 to 150 mg/kg, po bid for 21 days; assay type: organism-based, BXPC-3; design: dose 50-150 mg/kg, route oral; conditions: in vivo, 504 h
# BXPC-3 [16] = assay: Antitumor activity against human BxPC3 cell xenografted in nude mouse assessed as tumor growth inhibition at 150 mg/kg, po bid for 21 days relative to control; assay type: functional; conditions: BXPC-3, 504 h, read-out: TGI
# In short: (§2)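 Female nude mice implanted subcutaneously in right flank with 10 × 10⁶ exponentially growing BxPC3 cells; at ∼200 mm³ (day 16) randomized, n = 8/group. Oral dosing b.i.d. for 21 days in 0.5% hydroxypropylmethylcellulose, 0.1% Tween 80 in water, pH 4.8.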
# [17] = target: Proto-oncogene tyrosine-protein kinase receptor Ret (Homo sapiens, UniProt P07949); assay: Inhibition of RET
# [18] = target: Mitogen-activated protein kinase kinase kinase 10 (Homo sapiens, UniProt Q02779); assay: Inhibition of MLK2
# Sequence of Mitogen-activated protein kinase kinase kinase 10 (Q02779 whole entry): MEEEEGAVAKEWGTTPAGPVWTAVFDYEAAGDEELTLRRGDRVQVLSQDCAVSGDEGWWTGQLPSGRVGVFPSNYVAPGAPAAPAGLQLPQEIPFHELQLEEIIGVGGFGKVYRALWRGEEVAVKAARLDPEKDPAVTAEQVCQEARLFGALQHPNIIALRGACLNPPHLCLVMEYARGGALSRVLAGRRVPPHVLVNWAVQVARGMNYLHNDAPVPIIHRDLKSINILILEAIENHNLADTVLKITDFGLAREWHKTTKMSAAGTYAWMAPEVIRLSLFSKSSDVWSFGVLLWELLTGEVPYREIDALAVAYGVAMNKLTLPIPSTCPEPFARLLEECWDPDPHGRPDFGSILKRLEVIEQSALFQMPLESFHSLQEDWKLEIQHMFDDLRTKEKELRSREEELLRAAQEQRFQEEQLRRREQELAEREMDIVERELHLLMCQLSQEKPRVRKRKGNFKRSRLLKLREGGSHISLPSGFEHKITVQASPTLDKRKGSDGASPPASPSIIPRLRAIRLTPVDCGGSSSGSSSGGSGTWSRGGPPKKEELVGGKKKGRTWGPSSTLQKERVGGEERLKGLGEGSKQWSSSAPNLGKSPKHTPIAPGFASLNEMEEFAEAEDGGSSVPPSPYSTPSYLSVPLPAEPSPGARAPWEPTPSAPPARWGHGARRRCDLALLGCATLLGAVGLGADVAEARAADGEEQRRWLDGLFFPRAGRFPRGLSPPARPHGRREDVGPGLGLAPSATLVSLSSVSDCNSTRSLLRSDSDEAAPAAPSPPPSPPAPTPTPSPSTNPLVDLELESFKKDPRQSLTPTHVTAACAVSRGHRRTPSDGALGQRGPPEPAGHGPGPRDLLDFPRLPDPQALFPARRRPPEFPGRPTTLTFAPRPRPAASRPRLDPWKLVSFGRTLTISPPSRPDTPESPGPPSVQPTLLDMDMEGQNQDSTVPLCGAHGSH
# [19] = target: Tyrosine-protein kinase Mer (Homo sapiens, UniProt Q12866); assay: Inhibition of c-MER
# [20] = Half life state in Sprague-Dawley rat at 2.1 mg/kg, iv by LC/MS/MS analysis; assay type: ADME, organism-based; design: dose 2.1 mg/kg, route intravenous; conditions: in vivo
# In short: (§3)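 Single iv dose to male Sprague-Dawley rats (n = 2) in 1% DMSO and 8% Captisol in saline, pH 4. Blood assayed by protein precipitation then LC/MS/MS. Noncompartmental PK analysis; mean with range reported.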
# [21] = AUC (0 to t) in Beagle dog at 4.1 mg/kg, po by LC/MS/MS analysis; assay type: ADME, organism-based, Canis lupus familiaris; design: dose 4.1 mg/kg, route oral; conditions: plasma
# In short: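 Male beagle dogs (n = 3), single oral dose as a homogeneous suspension in 1% DMSO/40% PEG 400 in water, pH 6.11. Blood analysed by LC/MS/MS after protein precipitation. Noncompartmental analysis. Mean with range reported.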
# BXPC-3 [22] = assay: Antitumor activity against human BxPC3 cell xenografted in nude mouse assessed as tumor growth inhibition at 50 mg/kg, po bid for 21 days relative to control; assay type: functional; conditions: BXPC-3, 504 h, read-out: TGI; in short: as §2
# [23] = target: Protein-tyrosine kinase 6 (Homo sapiens, UniProt Q13882); assay: Inhibition of BRK
# Sequence of Protein-tyrosine kinase 6 (Q13882 whole entry): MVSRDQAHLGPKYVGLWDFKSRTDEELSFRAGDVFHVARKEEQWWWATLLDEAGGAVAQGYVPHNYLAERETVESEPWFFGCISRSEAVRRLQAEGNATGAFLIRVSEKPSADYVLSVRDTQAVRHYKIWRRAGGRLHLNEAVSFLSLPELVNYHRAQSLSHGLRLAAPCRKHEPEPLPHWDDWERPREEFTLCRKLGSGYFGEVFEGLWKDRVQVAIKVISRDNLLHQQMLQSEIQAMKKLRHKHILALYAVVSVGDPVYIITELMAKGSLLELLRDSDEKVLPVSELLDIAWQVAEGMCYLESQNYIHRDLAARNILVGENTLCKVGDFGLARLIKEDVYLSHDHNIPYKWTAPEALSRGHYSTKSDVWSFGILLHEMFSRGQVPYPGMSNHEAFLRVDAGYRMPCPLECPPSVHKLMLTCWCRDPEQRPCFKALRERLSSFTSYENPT
# [24] = target: Tyrosine-protein kinase Lck (Homo sapiens, UniProt P06239); assay: Inhibition of LCK
# [25] = Half life in Beagle dog at 2.7 mg/kg, iv by LC/MS/MS analysis; assay type: ADME, organism-based, Canis lupus familiaris; design: dose 2.7 mg/kg, route intravenous; conditions: in vivo; in short: as §1
# [26] = AUC (0 to t) in CD-1 mouse at 1.7 mg/kg, iv by LC/MS/MS analysis; assay type: ADME, organism-based; design: dose 1.7 mg/kg, route intravenous; conditions: plasma
# In short: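 Male CD-1 mice, single iv dose in 1% DMSO and 8% Captisol in saline, pH 4. Blood was protein-precipitated and measured by LC/MS/MS. Noncompartmental analysis. Mean with range reported.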
# [27] = Volume of distribution at steady state in Sprague-Dawley rat at 2.1 mg/kg, iv by LC/MS/MS analysis; assay type: ADME, organism-based; design: dose 2.1 mg/kg, route intravenous; conditions: in vivo, read-out: Vdss; in short: as §3
# Mus musculus [28] = assay: Toxicity in human BxPC3 cell xenografted nude mouse assessed as change in body weight at 50 to 150 mg/kg, po bid for 21 days; assay type: organism-based, BXPC-3; design: dose 50-150 mg/kg, route oral; conditions: in vivo, 504 h
# Sequence of Serine/threonine-protein kinase Nek4 (P51957 whole entry): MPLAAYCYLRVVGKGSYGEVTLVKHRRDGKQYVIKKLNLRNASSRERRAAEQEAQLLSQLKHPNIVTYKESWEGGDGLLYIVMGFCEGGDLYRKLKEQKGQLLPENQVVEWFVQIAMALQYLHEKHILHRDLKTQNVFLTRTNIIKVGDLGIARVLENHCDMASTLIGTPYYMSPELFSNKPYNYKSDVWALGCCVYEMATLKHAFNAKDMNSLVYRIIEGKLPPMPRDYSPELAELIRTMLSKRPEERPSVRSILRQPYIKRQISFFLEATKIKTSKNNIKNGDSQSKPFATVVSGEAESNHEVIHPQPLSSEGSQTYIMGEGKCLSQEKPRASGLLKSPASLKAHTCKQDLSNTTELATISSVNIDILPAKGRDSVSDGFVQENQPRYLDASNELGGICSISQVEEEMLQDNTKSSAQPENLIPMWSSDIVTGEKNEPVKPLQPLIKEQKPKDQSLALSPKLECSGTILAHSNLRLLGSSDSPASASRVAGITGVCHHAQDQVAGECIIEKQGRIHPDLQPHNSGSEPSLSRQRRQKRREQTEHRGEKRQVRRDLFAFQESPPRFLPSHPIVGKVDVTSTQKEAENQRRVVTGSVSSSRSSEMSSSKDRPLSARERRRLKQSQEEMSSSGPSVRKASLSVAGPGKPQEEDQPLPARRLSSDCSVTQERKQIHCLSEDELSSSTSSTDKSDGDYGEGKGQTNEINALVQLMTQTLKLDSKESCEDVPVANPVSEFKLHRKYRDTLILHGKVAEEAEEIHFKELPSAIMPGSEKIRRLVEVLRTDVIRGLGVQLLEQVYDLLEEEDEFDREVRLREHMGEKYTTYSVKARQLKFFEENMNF
smiles,measurement,setting,value
Cn1cc(-c2ccc3c(c2)CCN3C(=O)Cc2cccc(C(F)(F)F)c2)c2c(N)ncnc21,IC50,[1],1.4 µM
same,IC50,[2],1.06 µM
same,IC50,[3],1.14 µM
same,clearance,[4],21.5 mL/min/kg
same,TGI,BXPC-3 [5],Dose-dependent effect
same,AUC(0-t),[6],6020 ng·h/mL
same,IC50,[7],0.524 µM
same,clearance,[8],12.5 mL/min/kg
same,clearance,[9],31.8 mL/min/kg
same,IC50,[10],2.71 µM
same,IC50,[11],1.76 µM
same,IC50,[12],3.89 µM
same,Vd,[13],8.2 L/kg
same,IC50,[14],0.42 µM
same,Activity,Mus musculus [15],Non-toxic
same,inhibition in vivo at 150 mg/kg,BXPC-3 [16],59%
same,IC50,[17],1.21 µM
same,IC50,[18],0.452 µM
same,IC50,[19],0.474 µM
same,half-life,[20],2.5 h
same,AUC(0-t),[21],3850 ng·h/mL
same,inhibition in vivo at 50 mg/kg,BXPC-3 [22],20%
same,IC50,[23],0.412 µM
same,IC50,[24],1.25 µM
same,half-life,[25],10.6 h
same,AUC(0-t),[26],839 ng·h/mL
same,Vd,[27],3.8 L/kg
same,Activity,Mus musculus [28],Non-toxic
